The record followed here is ChEMBL document CHEMBL4382210, “Identification of novel benzothiopyranone compounds against Mycobacterium tuberculosis through scaffold morphing from benzothiazinones” (Eur J Med Chem, 2018).

The term MIC90 denotes an inhibitory concentration at the 90% level, which refers to growth in some studies and to a panel of isolates in others. Read a high MIC90 as lower susceptibility.

Experiment [1] concerns Mycobacterium tuberculosis. The experiment in a line: Antimicrobial activity against multi drug-resistant Mycobacterium tuberculosis 14231 after 7 days by MABA. The experiment is classed as functional. To be noted: Mycobacterium tuberculosis, 14231, 168 h. In outline:
(§1)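 Strain H37Rv or clinical isolates grown to late log phase in 7H9-ADC-TG, washed, resuspended in PBS, filtered (8 µm) and frozen. On day 7 Tween 80 and alamar blue added, read 16–24 h later (ex 530/em 590). MIC = lowest concentration giving ≥90% fluorescence reduction versus bacterium-only controls.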
Background: Resazurin is reduced to fluorescent resorufin, in cell work by metabolically active cells.

In experiment [2] the test system is Mycobacterium tuberculosis. The experiment in a line: Antimicrobial activity against multi drug-resistant Mycobacterium tuberculosis 12611 after 7 days by MABA. Type of experiment: functional. To be noted: Mycobacterium tuberculosis, 12611, 168 h. A digest of the protocol:
as §1

Structures are written as SMILES. Converted amounts (≈) assume the structure as drawn.

With `O=c1cc(N2CCN(Cc3ccccc3)CC2)sc2c([N+](=O)[O-])cc(C(F)(F)F)cc12`, the MIC90 in experiment [1] was 0.023 µg/mL (≈ 0.0512 µM); in experiment [2], 0.011 µg/mL (≈ 0.0245 µM).
On to `O=c1cc(N2CCN(CC3CCCCC3)CC2)sc2c([N+](=O)[O-])cc(C(F)(F)F)cc12`, for which the MIC90 in experiment [1] and in experiment [2] was less than 0.002 µg/mL throughout.
For `NNC(=O)c1ccncc1` [ISONIAZID], the MIC90 is greater than 40 µg/mL in experiment [1] and 19.5 µg/mL (≈ 142 µM) in experiment [2].
With `O=c1nc(N2CCN(CC3CCCCC3)CC2)sc2c([N+](=O)[O-])cc(C(F)(F)F)cc12` [MACOZINONE], the MIC90 in experiment [1] and in experiment [2] was less than 0.002 µg/mL throughout.
Turning to `CO[C@H]1/C=C/O[C@@]2(C)Oc3c(C)c(O)c4c(O)c(c(/C=N/N5CCN(C)CC5)c(O)c4c3C2=O)NC(=O)/C(C)=C\C=C\[C@H](C)[C@H](O)[C@@H](C)[C@@H](O)[C@@H](C)[C@H](OC(C)=O)[C@@H]1C` [RIFAMPIN], the MIC90 in experiment [1] and in experiment [2] was greater than 40 µg/mL throughout.
